BB579 growth dn = chemicals that inhibit yeast BB579 growth in restrictive medium (lifespan-shortening candidates). S. cerevisiae BB579 growth, OD615, 48 h. inhibition, % at 10 µM. actives 0.51% (n = 140,000). AID 804;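 active = inhibition above a set limit, 3 SD over the mean compound inhibition, cut at about 44% in these data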
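Assay system – yeast BB579 (DeaD) · Dosing – single compound dose of 10 µM, 0.25% DMSO final · Detection – OD615 turbidity measurement · Buffer or medium – CSMM-D restrictive synthetic medium containing dextrose (glucose) · Benchmarks – positive control amphotericin B 10 µg/mL · Incubation – 48 h exposure, 30 °C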
Yeast lifespan up = extends the lifespan of yeast; S. cerevisiae growth with nicotinamide, OD615; deaD strain in restrictive glucose medium; inhibition of the nicotinamide effect, % at 10 µM; actives 0.68% (n = 130,000); AID 775;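 active = inhibition above a set limit, placed 3 SD over the median of all compounds, cut at about 26% in these data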;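 also: 0% = nicotinamide-treated wells and 100% = cells grown without nicotinamide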
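System: DeaD-strain S. cerevisiae / Buffer or medium: CSMM-D, restrictive glucose (dextrose) synthetic minimal medium / Probe or stimulus: nicotinamide, 1.5 mM, co-present with compound / Compound: one concentration, 10 µM, DMSO 0.25% / Incubation: 48 h compound exposure at 30 °C, humidified / Technique: optical density (absorbance) at 615 nm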
RAM network inh = inhibitors of the yeast RAM network. S. cerevisiae dse1pr::URA3 reporter, 5-FOA growth OD615, 2 d; analog-sensitive cbk1-as2 kinase mutant strain. inhibition, % at 50 µM. actives 1.8% (n = 190,000). AID 868;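 active = inhibition above a set limit, 3 SD over mean compound inhibition, cut at about 8.4% in these data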;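 also: 0% = DMSO-only wells with no growth and 100% = 10 µM 1-NA-PP1 full growth; inhibition rescues growth on 5-FOA so higher OD means more RAM inhibition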
Cl transport mod = KCC2 (human) Cl- transport modulation; Q9H2X9; KCC2 cells, thallium flux FluoZin-2 fluorescence; B-score of Tl+ flux slope (higher = more flux/activation; lower = inhibition) at 10 µM; actives 2.2% (n = 190,000);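 active = thallium flux slope and its plate-corrected score both differing from the plate sample mean at a set confidence after two filtering rounds, in either direction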;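 also: slope of fluorescence scaled to starting intensity during 10 to 20 s after thallium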
Target sequence (Q9H2X9 whole entry, looked up): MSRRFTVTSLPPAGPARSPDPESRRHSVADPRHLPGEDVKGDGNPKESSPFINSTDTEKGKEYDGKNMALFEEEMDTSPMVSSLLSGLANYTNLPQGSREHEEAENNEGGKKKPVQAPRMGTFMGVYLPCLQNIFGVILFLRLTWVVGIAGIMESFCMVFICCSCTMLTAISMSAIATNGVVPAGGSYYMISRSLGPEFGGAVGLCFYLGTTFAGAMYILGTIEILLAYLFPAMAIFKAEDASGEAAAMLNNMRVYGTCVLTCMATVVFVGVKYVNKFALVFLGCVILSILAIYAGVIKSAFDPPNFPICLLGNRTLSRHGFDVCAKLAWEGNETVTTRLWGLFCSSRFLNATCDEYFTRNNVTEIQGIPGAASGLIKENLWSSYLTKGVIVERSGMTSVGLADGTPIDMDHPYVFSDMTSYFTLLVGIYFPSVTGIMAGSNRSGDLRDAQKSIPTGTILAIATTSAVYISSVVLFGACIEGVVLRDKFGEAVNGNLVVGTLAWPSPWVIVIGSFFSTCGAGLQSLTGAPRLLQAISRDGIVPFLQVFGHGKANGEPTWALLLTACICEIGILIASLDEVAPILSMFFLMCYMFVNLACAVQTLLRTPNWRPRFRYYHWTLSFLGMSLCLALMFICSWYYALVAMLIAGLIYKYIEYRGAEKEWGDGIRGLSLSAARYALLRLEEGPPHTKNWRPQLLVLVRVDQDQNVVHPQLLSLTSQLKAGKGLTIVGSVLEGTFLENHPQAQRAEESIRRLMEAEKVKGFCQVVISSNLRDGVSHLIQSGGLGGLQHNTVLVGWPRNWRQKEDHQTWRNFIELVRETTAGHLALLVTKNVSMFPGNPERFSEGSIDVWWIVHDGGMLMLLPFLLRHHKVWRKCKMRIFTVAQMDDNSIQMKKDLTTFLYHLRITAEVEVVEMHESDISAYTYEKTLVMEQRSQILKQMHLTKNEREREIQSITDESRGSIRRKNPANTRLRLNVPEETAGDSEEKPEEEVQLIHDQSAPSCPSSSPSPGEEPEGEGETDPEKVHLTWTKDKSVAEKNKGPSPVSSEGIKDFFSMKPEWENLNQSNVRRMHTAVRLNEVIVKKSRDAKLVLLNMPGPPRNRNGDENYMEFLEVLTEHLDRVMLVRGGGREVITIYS
WT yeast gro inh = growth inhibition of WT yeast, mitochondrial fusion screen; mitochondrial fusion phenotypic screen, WT strain; inhibition, % at 10 µM; actives 2.1% (n = 190,000); in the data active = inhibition above about 58%; tested in S. cerevisiae
* marks the source's active call; other numbers are inactive results; x = no result shown. A selection: hits, their analogues and other compounds. The true share with any hit is near 5.5%.

SMILES	BB579 growth dn	Yeast lifespan up	RAM network inh	Cl transport mod	WT yeast gro inh
O=C(O)c1ccc2c(c1)OCCO2	29.0	-5.0	0.6	-0.61	-6.0
O=S(=O)(Cc1ccc(Cl)cc1)c1ncc(CO)n1Cc1ccccc1	x	x	-1.4	-0.041	-10.0
OC(CNCC1CCCO1)Cn1c2ccc(Cl)cc2c2cc(Cl)ccc21 (configuration not stated)	-65.9	-33.3	-0.8	0.0131	7.2
O=C(c1ccccc1)N1CCN(C(=O)c2cc3ccccc3o2)CC1	-7.0	-23.9	-0.4	0.665	-10.8
CC(=O)OCCNc1cc(N2CCN(C)CC2)c2noc3c2c1C(=O)c1ccccc1-3	-44.4	1.2	10.4*	-0.879	45.3
O=C(NN=C(Cc1ccccc1)Cc1ccccc1)c1ccc(F)cc1	-30.0	0.9	1.4	7.69*	3.5
COc1ccccc1CN=Cc1[nH]c2ccc(Br)c(Cl)c2c1O	12.9	-7.4	0.3	-0.596	67.5*
CCN1CCN(C(=O)c2oc(=O)c3ccccc3c2-c2ccc(C)cc2)CC1	23.2	-9.9	-0.3	0.538	3.0
Cc1ccc(Cl)cc1N1CCN(Cc2nc3ccsc3c(=O)[nH]2)CC1	-77.7	-23.4	0.1	0.0276	4.1
COc1cccc(CN2CCNC(=O)C2CC(=O)NCc2cc(C(C)C)no2)c1 (configuration not stated)	x	x	0.5	-0.0242	-14.7
COc1ccc(N2C(=O)C(CC(=O)Nc3ccccc3)N(CCc3ccc(OC)c(OC)c3)C2=O)cc1 (configuration not stated)	x	x	3.6	0.306	-0.1
O=C(c1ccc(COc2ccc(Cl)cc2)o1)N1N=C(C(F)F)CC1(O)C(F)F (configuration not stated)	-26.0	3.3	2.4	-2.04	13.0
CCN(CC)c1nc(-c2ccccc2)nc2c1sc(=S)n2CC	x	x	9.8*	0.592	4.8
Cc1ccccc1C(=O)Nc1nc(=S)ss1	-33.8	-22.5	1.1	10.7*	5.8
CC(=O)NCCCc1nc2ccccc2n1Cc1c(F)cccc1Cl	x	x	x	0.53	x
O=C1C=C(Nc2ccccc2)C(=O)c2ccccc21	x	x	1.0	-1.91	64.0*
CSc1ccc(C(=O)C2CCCN(S(=O)(=O)N(C)C)C2)cc1 (configuration not stated)	x	x	10.2*	-0.391	21.3
N#CCCN(Cc1ccccc1)C(=O)c1cccs1	x	x	x	-0.543	x
CC(C)(C)c1ccc(-c2n[nH]c(=S)n2C2CCCC2)cc1	-27.8	9.1	1.1	x	71.6*
CCc1cccc2c(C(=O)COC(=O)c3ccc([N+](=O)[O-])s3)c[nH]c12	98.1*	-9.3	3.2	-0.157	96.2
Cc1ccc2[nH]c(=O)c(CNS(=O)(=O)c3ccccc3)c(-c3ccccc3)c2c1	-29.0	-2.0	6.6	-1.36	-17.0
CCOC(=O)/C(C#N)=C/c1cc2cc(C)c(C)cc2nc1Cl	x	x	x	0.628	x
O=C(CSc1nnc(-c2cc3ccccc3cc2O)n1Cc1ccco1)c1ccc(F)cc1	-28.8	5.4	8.4*	-0.168	29.5
CN(C)/C=C(\C=N\OCc1ccc(Cl)cc1Cl)C(=O)Nc1ccc(Cl)c(Cl)c1	-61.8	-7.2	10.9*	x	83.6*
CC(=O)c1ccc(N2CCN(C(=O)Cn3c(=S)[nH]c4ncccc4c3=O)CC2)cc1	x	x	4.5	1.63	-3.5
SMILES	BB579 growth dn	Yeast lifespan up	RAM network inh	Cl transport mod	WT yeast gro inh
COC(=O)CP(=O)(c1ccccc1)c1ccccc1	1.4	-12.1	0.4	x	69.3*
N#Cc1ccc(OCc2noc(-c3ccsc3)n2)cc1	x	x	x	-0.06	x
CC1CCC2C(=O)N(c3ccccc3OC(=O)c3ccccc3F)C(=O)C2C1 (configuration not stated)	x	x	1.1	1.84	16.7
COc1ccc(C(C)=O)cc1CSc1nncn1-c1ccccc1	-33.1	0.5	0.0	-0.214	-2.5
CCCc1ccc(Oc2cc(N3CCOCC3)nc(-c3ccccc3)n2)cc1	x	x	x	1.25	x
Cc1[nH][nH]c(=O)c1C(c1ccc(-c2ccc(C(=O)O)cc2)o1)c1c(C)[nH][nH]c1=O	x	x	0.3	-0.157	-9.3
Oc1ccc2ccccc2c1C=Nc1ccc(N2CCOCC2)cc1	-15.5	48.8*	0.9	x	-4.0
CCN(CC)S(=O)(=O)c1cccc(NC(=O)c2ccc(Br)cc2)c1	x	x	9.7*	-0.198	69.9*
CC1CCCCC1NC(=O)/C(C#N)=C/c1ccccc1F (configuration not stated)	-24.6	63.1*	-1.5	0.116	72.6*
CC1(C(=O)Nc2c(F)c(F)c(F)c(F)c2F)CC1(Br)Br (configuration not stated)	x	x	x	-1.32	x
CCc1c(C)sc2nc(C(C)C)nc(SCC(=O)N3CCc4ccccc4C3)c12	-77.5	2.5	6.8	x	61.2*
CSCCNC(=O)c1ccc(OC2CCN(CCc3ccccc3)CC2)cc1	x	x	0.0	x	-3.2
COc1cc(C(=O)OCC#N)ccc1OCc1c(C)noc1C	x	x	x	-0.221	x
CC(C)c1ccc(NC(=S)NCc2ccc3c(c2)OCO3)cc1	x	x	5.3	-1.05	67.0*
CCn1nc(C(=O)OC(C(=O)c2c[nH]c3ccccc23)c2ccccc2)c2ccccc2c1=O (configuration not stated)	-40.1	-9.1	2.8	-0.112	3.6
Cc1nc(SCc2ccc(OCCC(C)C)cc2)n[nH]1	x	x	0.0	0.0155	73.2
Cc1nn(C)c(Cl)c1CN1CCN(C2CCCC2)C(CCO)C1 (configuration not stated)	x	x	-0.4	0.427	-10.6
CC1CCN(C(=S)c2ccc(N(C)C)cc2)CC1	x	x	0.0	0.0488	37.1
COc1ccc(C2CC(C)(c3ccc(OC)cc3OC)Nc3ccccc3N2)c(OC)c1 (configuration not stated)	x	x	-1.5	-0.014	72.1*
O=c1c2ccc(Cl)cc2[nH]c(=S)n1CCC1=CCCCC1	-33.0	0.4	2.5	36.6*	7.9
CC(C)Cn1c(Cc2ccccc2)n[nH]c1=S	-9.6	2.9	0.9	0.445	8.0
CC(C)CCNC(=O)CCCOc1cc(=O)n(C)c2ccccc12	-29.5	-4.5	1.5	-1.53	96.5*
Cc1cc(NC(=S)N(Cc2ccc(Cl)cc2)Cc2ccc(C(=O)O)cc2)ccc1Cl	x	x	4.5	-0.623	70.9*
COc1ccc(NC(=O)C(=O)NNC(=O)c2cccs2)cc1	-33.6	-0.6	0.2	12.5*	4.0
Nc1nc(-c2cccc(Br)c2)cs1	21.1	-10.8	-0.6	-0.333	71.1*
O=C(Nc1nnc(CCS(=O)(=O)c2ccc3ccccc3c2)s1)c1cccs1	-25.0	-2.3	3.2	1.02	19.3
CCOC(=O)CSc1nnc(CSc2nc3sc4c(c3c(=O)[nH]2)CCC4)n1C	-60.3	-8.1	8.7*	0.0529	11.5
O=C(Oc1ccc(C(=S)N2CCCCC2)cc1)c1ccccc1F	x	x	2.1	-0.443	15.1
CN1CCN(CC(O)(c2ccc(Cl)cc2)c2ccc(Cl)cc2)CC1	x	x	1.6	0.366	82.5*

Bioassay records deposited in PubChem BioAssay by several laboratories.
